In BindingDB's records for doi:10.1021/jm940845j (University of California, 1996):
pIC50: −log10 of the molar value.

Target: Tumor necrosis factor (Homo sapiens, UniProt P01375)
Test: TNF-alpha production in PBMC by ELISA method
Summary of the method: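 Human PBMC were isolated from heparinized blood by ficoll-histopaque and plated at […] cells/mL in RPMI 1640 with 20% autologous plasma and glutamine. Compound at 2X concentration was added in equal volume, 60 min preincubation, then LPS 10 ug/mL final. Supernatant was taken at 18 h for sandwich ELISA (mouse capture, rabbit detection, poly-HRP). IC50 is the concentration inhibiting TNFa production by 50% of control.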

Tumor necrosis factor, sequence (P01375 whole entry): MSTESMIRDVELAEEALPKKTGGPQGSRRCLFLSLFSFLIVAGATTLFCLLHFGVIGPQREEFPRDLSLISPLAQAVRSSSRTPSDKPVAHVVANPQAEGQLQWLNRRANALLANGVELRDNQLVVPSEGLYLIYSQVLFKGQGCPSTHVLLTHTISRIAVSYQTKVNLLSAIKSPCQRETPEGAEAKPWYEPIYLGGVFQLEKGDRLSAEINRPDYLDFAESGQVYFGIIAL

Row | SMILES | pIC50
1 | COc1ccc([C@@H]2CNC(=O)C2)cc1OC1CCCC1 (racemic) [Adeo] | 4.92
2 | CC(=O)CCCCn1c(=O)c2c(ncn2C)n(C)c1=O [1-(5-Oxohexyl)theobromine (pentoxifylline)] | 4.07
3 | CCOC(=O)CCn1c(=O)c2c(ncn2C)n(C)c1=O [3-(3,7-Dimethyl-2,6-dioxo-2,3,6,7-tetrahydro-purin-1-yl)-propionic acid ethyl ester] | 5.00
4 | CCOC(=O)CCCn1c(=O)c2nccnc2n(Cc2ccccc2)c1=O [4-(1-Benzyl-2,4-dioxo-1,4-dihydro-2H-pteridin-3-yl)-butyric acid ethyl ester] | 3.76
5 | CCCCn1c(=O)n(CCCC(=O)OCC)c(=O)c2nccnc21 [4-(1-Butyl-2,4-dioxo-1,4-dihydro-2H-pteridin-3-yl)-butyric acid ethyl ester] | 4.82
6 | CCOC(=O)CCCn1c(=O)c2nccnc2n(CC(C)C)c1=O [4-(1-Isobutyl-2,4-dioxo-1,4-dihydro-2H-pteridin-3-yl)-butyric acid ethyl ester] | 4.70
7 | CCOC(=O)CCCn1c(=O)c2nccnc2n(C)c1=O [4-(1-Methyl-2,4-dioxo-1,4-dihydro-2H-pteridin-3-yl)-butyric acid ethyl ester] | 4.92
8 | Cn1c(=O)n(CCCC(=O)O)c(=O)c2nccnc21 [4-(1-Methyl-2,4-dioxo-1,4-dihydro-2H-pteridin-3-yl)-butyric acid] | < 3.70
9 | CCOC(=O)CCCn1c(=O)c2ccccc2n(C)c1=O [4-(1-Methyl-2,4-dioxo-1,4-dihydro-2H-quinazolin-3-yl)-butyric acid ethyl ester] | 4.26
10 | Cn1c(=O)n(CCCC(=O)O)c(=O)c2ccccc21 [4-(1-Methyl-2,4-dioxo-1,4-dihydro-2H-quinazolin-3-yl)-butyric acid] | < 3.70
11 | CCOC(=O)CCCn1c(=O)c2nc(-c3ccccc3)cnc2n(C)c1=O [4-(1-Methyl-2,4-dioxo-6-phenyl-1,4-dihydro-2H-pteridin-3-yl)-butyric acid ethyl ester] | < 3.70
12 | CCCCCn1c(=O)n(CCCC(=O)OCC)c(=O)c2nccnc21 [4-(2,4-Dioxo-1-pentyl-1,4-dihydro-2H-pteridin-3-yl)-butyric acid ethyl ester] | 4.80
13 | CCCn1c(=O)n(CCCC(=O)OCC)c(=O)c2nccnc21 [4-(2,4-Dioxo-1-propyl-1,4-dihydro-2H-pteridin-3-yl)-butyric acid ethyl ester] | 5.30
14 | CCCn1c(=O)n(CCCC(=O)O)c(=O)c2nccnc21 [4-(2,4-Dioxo-1-propyl-1,4-dihydro-2H-pteridin-3-yl)-butyric acid] | < 3.70
15 | CCOC(=O)CCCn1c(=O)c2c(ncn2C)n(C)c1=O [4-(3,7-Dimethyl-2,6-dioxo-2,3,6,7-tetrahydro-purin-1-yl)-butyric acid ethyl ester] | 5.22
16 | Cn1cnc2c1c(=O)n(CCCC(=O)O)c(=O)n2C [4-(3,7-Dimethyl-2,6-dioxo-2,3,6,7-tetrahydro-purin-1-yl)-butyric acid] | < 3.70
17 | COC(=O)c1ccc(Cn2c(=O)c3c(ncn3C)n(C)c2=O)cc1 [4-(3,7-Dimethyl-2,6-dioxo-2,3,6,7-tetrahydro-purin-1-ylmethyl)-benzoic acid methyl ester] | < 3.70

Row | SMILES | pIC50
18 | CCCCOc1cc(C[C@@H]2CNC(=O)N2)ccc1OC [4-(3-Butoxy-4-methoxy-benzyl)-imidazolidin-2-one] | 4.30
19 | CCOC(=O)CCCn1c(=O)c2nsnc2n(C)c1=O [4-(4-Methyl-5,7-dioxo-4,5-dihydro-7H-[1,2,5]thiadiazolo[3,4-d]pyrimidin-6-yl)-butyric acid ethyl ester] | 4.60
20 | Cn1c(=O)n(CCCC(=O)O)c(=O)c2nsnc21 [4-(4-Methyl-5,7-dioxo-4,5-dihydro-7H-[1,2,5]thiadiazolo[3,4-d]pyrimidin-6-yl)-butyric acid] | < 3.70
21 | CCCn1c(=O)n(CCCC(=O)OCC)c(=O)c2nsnc21 [4-(5,7-Dioxo-4-propyl-4,5-dihydro-7H-[1,2,5]thiadiazolo[3,4-d]pyrimidin-6-yl)-butyric acid ethyl ester] | 4.74
22 | CCOC(=O)CCCn1c(=O)c2nc(CC)c(CC)nc2n(C)c1=O [4-(6,7-Diethyl-1-methyl-2,4-dioxo-1,4-dihydro-2H-pteridin-3-yl)-butyric acid ethyl ester] | 3.89
23 | CCCn1c(=O)n(CCCC(=O)OCC)c(=O)c2c1ncn2C [4-(7-Methyl-2,6-dioxo-3-propyl-2,3,6,7-tetrahydro-purin-1-yl)-butyric acid ethyl ester] | 5.30
24 | CCOC(=O)CCCn1c(=O)c2c(nc(Br)n2C)n(C)c1=O [4-(8-Bromo-3,7-dimethyl-2,6-dioxo-2,3,6,7-tetrahydro-purin-1-yl)-butyric acid ethyl ester] | 4.22
25 | COC(=O)c1ccc(Cn2c(=O)c3c(nc(Br)n3C)n(C)c2=O)cc1 [4-(8-Bromo-3,7-dimethyl-2,6-dioxo-2,3,6,7-tetrahydro-purin-1-ylmethyl)-benzoic acid methyl ester] | < 3.70
26 | CCOC(=O)CCCn1c(=O)c2c([nH]c(=S)n2C)n(C)c1=O [4-(8-Mercapto-3,7-dimethyl-2,6-dioxo-2,3,6,7-tetrahydro-purin-1-yl)-butyric acid ethyl ester] | 4.00
27 | CCOC(=O)c1ccc(Cn2c(=O)c3c([nH]c(=S)n3C)n(C)c2=O)cc1 [4-(8-Mercapto-3,7-dimethyl-2,6-dioxo-2,3,6,7-tetrahydro-purin-1-ylmethyl)-benzoic acid ethyl ester] | < 3.70
28 | CCOC(=O)CCCn1c(=O)c2nccnc2n(C2CCOC2)c1=O (stereo not drawn) [4-[2,4-Dioxo-1-(tetrahydro-furan-3-yl)-1,4-dihydro-2H-pteridin-3-yl]-butyric acid ethyl ester] | 4.72
29 | CCOC(=O)CCCCn1c(=O)c2c(ncn2C)n(C)c1=O [5-(3,7-Dimethyl-2,6-dioxo-2,3,6,7-tetrahydro-purin-1-yl)-pentanoic acid ethyl ester] | 4.96
30 | CCCCCCCn1c(=O)c2nsnc2n(C)c1=O [6-Heptyl-4-methyl-4H-[1,2,5]thiadiazolo[3,4-d]pyrimidine-5,7-dione] | 4.12
31 | Cn1c(=O)[nH]c(=O)c2[nH]c(=S)[nH]c21 [8-Mercapto-3-methyl-3,7-dihydro-purine-2,6-dione] | < 3.70
32 | CCOC(=O)Cn1c(=O)c2c(ncn2C)n(C)c1=O [(3,7-Dimethyl-2,6-dioxo-2,3,6,7-tetrahydro-purin-1-yl)-acetic acid ethyl ester] | 3.70
33 | COC(=O)/C=C\Cn1c(=O)c2nccnc2n(C)c1=O [(Z)-4-(1-Methyl-2,4-dioxo-1,4-dihydro-2H-pteridin-3-yl)-but-2-enoic acid methyl ester] | 4.60
